Mdm2 MdmX PPI = human Mdm2/MdmX binding inhibition | O15151+Q00987 | SaOS-2 split-luciferase Mdm2/MdmX complementation, luminescence | inhibition, % at 8 µM | actives 3% (n = 330,000) | AID 485346;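 active = inhibition of at least 50% at 8 µM in the primary screen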
Apaf-1 inh = inhibitors of human Apaf-1 apoptosome; O14727; reconstituted apoptosome caspase-3 activity, DEVD-Rh110 fluorescence; inhibition, % at 20 µM; actives 0.71% (n = 330,000); active = inhibition of at least 40% at 20 µM
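Medium: Hepes buffer, pH 7.5 / System: biochemical Apaf-1 apoptosome reconstitution / Measured by: Rh110 fluorescence, excitation 480 nm, emission 540 nm / Times: compound with Apaf-1, dATP, procaspase-3 30 min, then 50 min reaction, room temperature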
UBC13 inh = blocks human UBC13 polyubiquitin chain formation; TR-FRET; inhibition, % at 20 µM; AID 485273; actives 0.47% (n = 330,000); in the data active = inhibition above about 45%, passing the limit was not always enough
CHOP UPR activ = activators of apoptotic arm of unfolded protein response (CHOP); AID 449763; actives 0.34% (n = 330,000); activation, % at 10 µM; CHO-CHOP luciferase reporter, UPR activation, luminescence; percent of tunicamycin response over DMSO baseline;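 active = at 10 µM dose, activation of 40% or more, normalized to positive control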
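Test system: CHO CHOP reporter cells. Input: 500 CHO-CHOP cells per well. Medium: F12 with 10% FBS. Technique: luciferase luminescence. Measure: percent activation relative to tunicamycin control. Dosing: 10 µM compound, 0.5% DMSO. Timing: 16-18 h cell attachment, then 6 h compound exposure, 37 °C.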
UPR XBP1 act = activators of adaptive arm of unfolded protein response (XBP1). CHO-XBP1 luciferase reporter, IRE1-XBP1 UPR activation, luminescence; percent of tunicamycin response, DMSO as zero. activation, % at 20 µM. actives 0.33% (n = 330,000). AID 463104;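 active = versus positive control, 20 µM dose yields 30% or more activation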
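Material: CHO-XBP1 cells stably carrying IRE1-XBP1-driven luciferase reporter / Amount: 1000 cells per well / Compound: 20 µM, 1% DMSO / Times: 6 h treatment, 37 °C / Detection: luciferase luminescence / Measure: % activation of reporter signal versus tunicamycin and DMSO controls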
Apaf-1 inh conf = confirmation of Apaf-1 inhibitors; reconstituted apoptosome, caspase-3 DEVD-Rh110 fluorescence; shares compounds with Apaf-1 inh; actives 25% (n = 1,800); inhibition, % at 20 µM;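 active = mean inhibition of at least 40% at 20 µM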
Rh110 quench = interferes with Rh110 fluorescence, flagging false Apaf-1 inhibitors; shares compounds with Apaf-1 inh; Rh110 fluorescence interference, quenched caspase reaction; activation (fluorescence interference), % at 20 µM; 1,800 tested, under 10 active;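 active = signal rise of 40% or more at 20 µM, treated as a fluorescence artifact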
Apaf1 inh interf = Apaf-1 inhibitor counter-screen fluorescence artifact. shares compounds with Apaf-1 inh. fluorescence interference counterscreen, Apaf-1 assay format. IC50, µM. 460 tested, under 10 active. AID 588538; call rule not given here
Each line names hits and unclear results; the compound was inactive in the other large screens (follow-up assays come after a bar, where shown). A selection: hits, their analogues and other compounds. The true share with any hit is near 4.1%.

O=C1NCC(c2ccccc2)C1C(=O)N/N=C\c1ccc(-c2cccc(Cl)c2Cl)o1 (stereo unspecified)	Apaf-1 inh 40 | Apaf-1 inh conf inactive | Rh110 quench inactive
CCCCCCSc1ccc(-c2nc3ccc(C)cn3c2NCc2ccccc2)cc1OC	Apaf-1 inh 41 | Apaf-1 inh conf inactive | Rh110 quench inactive
CCc1cc2ccccc2nc1SCC(=O)Nc1cc(C)on1	none
O=C1Nc2ccccc2Nc2ccc([N+](=O)[O-])cc21	Apaf-1 inh 43 | Apaf-1 inh conf inactive | Rh110 quench inactive
N#Cc1c(N(CCO)CCO)nc(N)c2c(N)nc3c(c12)CC(=O)N3Cc1cccs1	Apaf-1 inh 73 | Apaf-1 inh conf 42 | Rh110 quench inactive | Apaf1 inh interf inactive
COC1=C(Nc2ccccc2)C(=O)c2ccccc2C1=O	Apaf-1 inh 61 | Apaf-1 inh conf inactive | Rh110 quench inactive
O=C(O)c1ccc(S(=O)(=O)NCC2CCCO2)cc1 (stereo unspecified)	none
CC1(C)C=C2C(=NN(c3ccccc3)C(N)=C2C#N)CO1	Apaf-1 inh 47 | Apaf-1 inh conf 98 | Rh110 quench inactive | Apaf1 inh interf inactive
CCCCN(c1ccccc1)S(=O)(=O)c1cccc2cccnc12	none
Cc1cccc(C(=O)NC2C(=O)NNC2c2ccc(Cl)cc2)c1 (stereo unspecified)	Apaf-1 inh 54 | Apaf-1 inh conf inactive | Rh110 quench inactive
c1cc2cn[nH]c2cc1NC1CCCCCC1	Apaf-1 inh 53 | Apaf-1 inh conf 68 | Rh110 quench inactive | Apaf1 inh interf inactive
COc1ccc(N(C(=O)c2ccco2)C(C(=O)NC2CCCCC2)c2cccs2)cc1OC (stereo unspecified)	none
CC(=O)c1ccc(OCCCC(=O)N2CCN(S(=O)(=O)c3ccc(C)cc3C)CC2)cc1	Apaf-1 inh 40 | Apaf-1 inh conf inactive | Rh110 quench inactive
CC(CC(=O)OCC(=O)Nc1ccc2[nH]c(=O)[nH]c2c1)c1ccccc1 (stereo unspecified)	none
COc1ccc(CC(=O)N(C)CC(=O)Nc2c(C)cccc2C)cc1S(=O)(=O)N1CCOCC1	Apaf-1 inh 60 | Apaf-1 inh conf inactive | Rh110 quench inactive
O=C(C[C@H]1C[C@H](C(=O)N2CCCCC2)[C@@]2(CCc3ccccc3)c3[nH]c4cc(-c5ccco5)ccc4c3CCN2C1=O)NCCN1CCOCC1	Apaf-1 inh 48 (no result: UBC13 inh) | Apaf-1 inh conf inactive | Rh110 quench inactive
CN(Cc1ccc(F)cc1)S(=O)(=O)c1nnc(NC(=O)c2ccccc2)s1	none
CCC(C)(C)NC(=O)Cc1ccc(Cl)cc1	none
CCOc1ccc(-n2cc(-c3ccc(OC)c(OC)c3)[nH]c2=S)cc1	none
COc1ccc(CC(=O)N(C)Cc2cccc(F)c2)cc1S(=O)(=O)N1CCOCC1	none
CCOc1cc(/C=N/NC(N)=O)cc(Br)c1OCc1ccccc1F	none
N#Cc1nc(-c2ccco2)oc1N1CCc2ccccc2C1	Apaf-1 inh 52 | Apaf-1 inh conf inactive | Rh110 quench inactive
CC(C)N(C(=O)[C@H]1C[C@H](CC(=O)NCCC2=CCCCC2)C(=O)N2CCc3c([nH]c4ccc(Cl)cc34)[C@]12C)C(C)C	Apaf-1 inh 44 (no result: UBC13 inh) | Apaf-1 inh conf inactive | Rh110 quench inactive
CCOC(=O)C1=C(N)Oc2c(c(=O)[nH]c3ccccc23)C1c1ccccc1 (stereo unspecified)	none
CN(C)CCNC(=O)CCn1nc(-c2ccc(Cl)cc2)ccc1=O	none
COc1cc(/C=N/NC(=O)CSc2nc3ccccc3n2C)cc(OC)c1OC	none
O=C(CC1Nc2cccc3cccc(c23)NC1=O)Nc1ccccc1 (stereo unspecified)	Apaf-1 inh 96 | Apaf-1 inh conf inactive | Rh110 quench inactive
